In ChEMBL document CHEMBL3877249, “Novel 2-aryl-4-(4'-hydroxyphenyl)-5H-indeno[1,2-b]pyridines as potent DNA non-intercalative topoisomerase catalytic inhibitors” (Eur J Med Chem, 2017):
pIC50: −log10 of the molar value. Active and inactive are the calls of the source. The calls are words filed in the database; no cut-off is given here.

Assays:
[1] = target: DNA topoisomerase 2-alpha (Homo sapiens) (UniProt P11388); experiment: Inhibition of human DNA topoisomerase-2alpha ATPase activity at 300 uM using supercoiled pBR322 DNA as substrate after 1 hr by malachite green dye based assay relative to control
Method in brief: (§1)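 Topo IIα ATPase: 4 units of enzyme with 100 ng supercoiled pBR322 and 250 µM ATP in 10 mM Tris-HCl pH 7.9, 50 mM NaCl, 50 mM KCl, 5 mM MgCl2, 0.1 mM EDTA, 15 µg/mL BSA at 37 °C for 1 h. Malachite green reagent was then added for 30 min at room temperature, and released phosphate was read at 620 nm.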

[2] = target: DNA topoisomerase 2-alpha (Homo sapiens) (UniProt P11388); experiment: Inhibition of human DNA topoisomerase-2alpha ATPase activity at 200 uM using supercoiled pBR322 DNA as substrate after 1 hr by malachite green dye based assay relative to control; method in brief: as §1
[3] = target: DNA topoisomerase 2-alpha (Homo sapiens) (UniProt P11388); experiment: Inhibition of human DNA topoisomerase-2alpha ATPase activity at 400 uM using supercoiled pBR322 DNA as substrate after 1 hr by malachite green dye based assay relative to control; method in brief: as §1
[4] = species on record: Homo sapiens; experiment: Inhibition of DNA topoisomerase catalytic activity in human T47D nuclear extract at 50 uM using supercoiled pBR322 DNA as substrate after 24 hrs by ethidium bromide staining based agarose gel electrophoresis relative to control
Method in brief: (§2)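 T47D cells at 5 × 10^5 per 60 mm dish were grown to 80% confluence, washed with FBS-free medium and treated 24 h. Nuclear extracts were prepared in HEPES/MgCl2/KCl/DTT/NP40 buffer, then extracted with NaCl buffer. The amount of extract that fully relaxes 100 ng pBR322 at 37 °C in 20 min was set as the unit. Products were run on agarose in TAE and stained with ethidium bromide (0.5 µg/mL).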

[5] = target: DNA topoisomerase 2-alpha (Homo sapiens) (UniProt P11388); experiment: Inhibition of human DNA topoisomerase-2alpha at 500 uM using supercoiled pBR322 DNA as substrate after 20 mins by ethidium bromide staining based agarose gel electrophoresis relative to control
[6] = Antiproliferative activity against human T47D cells after 72 hrs by CCK8 assay; format: functional, cell-based
Method in brief: (§3)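 Cells seeded at 2–4 × 10^4 per well, grown overnight in medium with 10% FBS at 37 °C and 5% CO2. After 4 h FBS starvation they were exposed to graded compound concentrations for 72 h. CCK-8 was added for a further 4 h and absorbance read at 450 nm. IC50 came from a four-parameter logistic fit.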

[7] = Antiproliferative activity against HFL1 cells after 72 hrs by CCK8 assay; format: cell-based; details: Homo sapiens, HFL1, 72 h; method in brief: as §3
[8] = target: T1, DNA topoisomerase 1 (Homo sapiens) (UniProt P11387); experiment: Inhibition of human DNA topoisomerase-1 at 20 uM using supercoiled pBR322 DNA as substrate after 30 mins by ethidium bromide staining based agarose gel electrophoresis relative to control
T1 sequence (whole entry): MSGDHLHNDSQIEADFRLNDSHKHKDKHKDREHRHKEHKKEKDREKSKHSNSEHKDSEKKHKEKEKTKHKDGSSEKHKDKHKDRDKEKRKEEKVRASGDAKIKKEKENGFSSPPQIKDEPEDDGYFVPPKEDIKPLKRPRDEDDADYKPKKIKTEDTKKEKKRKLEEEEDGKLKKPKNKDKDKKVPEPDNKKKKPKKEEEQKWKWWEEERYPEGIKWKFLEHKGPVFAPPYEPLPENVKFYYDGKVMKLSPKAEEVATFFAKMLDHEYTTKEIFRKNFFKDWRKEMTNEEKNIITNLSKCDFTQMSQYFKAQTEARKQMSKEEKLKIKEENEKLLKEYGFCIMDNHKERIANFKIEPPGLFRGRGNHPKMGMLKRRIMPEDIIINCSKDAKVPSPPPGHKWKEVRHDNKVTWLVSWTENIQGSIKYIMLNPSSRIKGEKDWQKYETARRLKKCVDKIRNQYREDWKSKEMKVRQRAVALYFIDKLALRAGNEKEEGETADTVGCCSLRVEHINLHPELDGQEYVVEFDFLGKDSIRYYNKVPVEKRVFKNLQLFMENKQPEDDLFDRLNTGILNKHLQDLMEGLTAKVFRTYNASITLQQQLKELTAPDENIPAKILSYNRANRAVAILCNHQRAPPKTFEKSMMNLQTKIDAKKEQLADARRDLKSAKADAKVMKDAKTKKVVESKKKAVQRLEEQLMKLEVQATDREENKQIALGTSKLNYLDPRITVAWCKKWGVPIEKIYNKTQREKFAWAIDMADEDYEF
Method in brief: (§4)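 Recombinant human topo I, 1 unit (the amount that fully relaxes supercoiled pBR322), with 100 ng pBR322 DNA at 37 °C for 30 min in 10 mM Tris-HCl pH 7.9, 150 mM NaCl, 0.1% BSA. Compounds were screened at 100 µM, and those above 30% inhibition were retested at 20 µM. Products ran on 1% agarose at 15 V for 7 h in TAE with ethidium bromide staining. Mean ± S.D. from three experiments in triplicate.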

[9] = Antiproliferative activity against human HeLa cells after 72 hrs by CCK8 assay; format: functional, cell-based; method in brief: as §3
[10] = Antiproliferative activity against human HCT15 cells after 72 hrs by CCK8 assay; format: functional, cell-based; details: HCT-15, 72 h; method in brief: as §3
[11] = species on record: Homo sapiens; experiment: Inhibition of DNA topoisomerase catalytic activity in human T47D nuclear extract at 20 uM using supercoiled pBR322 DNA as substrate after 24 hrs by ethidium bromide staining based agarose gel electrophoresis relative to control; method in brief: as §2
[12] = target: DNA topoisomerase 2-alpha (Homo sapiens) (UniProt P11388); experiment: Inhibition of human DNA topoisomerase-2alpha at 100 uM using supercoiled pBR322 DNA as substrate after 30 mins by ethidium bromide staining based agarose gel electrophoresis relative to control
Method in brief: (§5)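 Human topo IIα, 1 unit set by full relaxation of pBR322, with 100 ng pBR322 for 30 min in 10 mM Tris-HCl pH 7.9, 50 mM NaCl, 5 mM MgCl2, 1 mM EDTA and BSA. Stop was with EDTA. Screening was at 100 µM, with retest at 20 µM if inhibition exceeded 30%. Gel was 1% agarose at 25 V for 4 h in TAE, stained with ethidium bromide. Mean ± S.D. from three experiments in triplicate.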

[13] = target: T1, DNA topoisomerase 1 (Homo sapiens); experiment: Inhibition of human DNA topoisomerase-1 at 100 uM using supercoiled pBR322 DNA as substrate after 30 mins by ethidium bromide staining based agarose gel electrophoresis relative to control; method in brief: as §4
[14] = target: DNA topoisomerase 2-alpha (Homo sapiens) (UniProt P11388); experiment: Inhibition of human DNA topoisomerase-2alpha at 20 uM using supercoiled pBR322 DNA as substrate after 30 mins by ethidium bromide staining based agarose gel electrophoresis relative to control; method in brief: as §5
[15] = Antiproliferative activity against human DU145 cells after 72 hrs by CCK8 assay; format: functional, cell-based; details: DU-145, 72 h; method in brief: as §3
[16] = Antiproliferative activity against HEK293 cells after 72 hrs by CCK8 assay; format: cell-based; details: Homo sapiens, HEK293, 72 h; method in brief: as §3

Sequence of DNA topoisomerase 2-alpha (Homo sapiens) (P11388 whole entry): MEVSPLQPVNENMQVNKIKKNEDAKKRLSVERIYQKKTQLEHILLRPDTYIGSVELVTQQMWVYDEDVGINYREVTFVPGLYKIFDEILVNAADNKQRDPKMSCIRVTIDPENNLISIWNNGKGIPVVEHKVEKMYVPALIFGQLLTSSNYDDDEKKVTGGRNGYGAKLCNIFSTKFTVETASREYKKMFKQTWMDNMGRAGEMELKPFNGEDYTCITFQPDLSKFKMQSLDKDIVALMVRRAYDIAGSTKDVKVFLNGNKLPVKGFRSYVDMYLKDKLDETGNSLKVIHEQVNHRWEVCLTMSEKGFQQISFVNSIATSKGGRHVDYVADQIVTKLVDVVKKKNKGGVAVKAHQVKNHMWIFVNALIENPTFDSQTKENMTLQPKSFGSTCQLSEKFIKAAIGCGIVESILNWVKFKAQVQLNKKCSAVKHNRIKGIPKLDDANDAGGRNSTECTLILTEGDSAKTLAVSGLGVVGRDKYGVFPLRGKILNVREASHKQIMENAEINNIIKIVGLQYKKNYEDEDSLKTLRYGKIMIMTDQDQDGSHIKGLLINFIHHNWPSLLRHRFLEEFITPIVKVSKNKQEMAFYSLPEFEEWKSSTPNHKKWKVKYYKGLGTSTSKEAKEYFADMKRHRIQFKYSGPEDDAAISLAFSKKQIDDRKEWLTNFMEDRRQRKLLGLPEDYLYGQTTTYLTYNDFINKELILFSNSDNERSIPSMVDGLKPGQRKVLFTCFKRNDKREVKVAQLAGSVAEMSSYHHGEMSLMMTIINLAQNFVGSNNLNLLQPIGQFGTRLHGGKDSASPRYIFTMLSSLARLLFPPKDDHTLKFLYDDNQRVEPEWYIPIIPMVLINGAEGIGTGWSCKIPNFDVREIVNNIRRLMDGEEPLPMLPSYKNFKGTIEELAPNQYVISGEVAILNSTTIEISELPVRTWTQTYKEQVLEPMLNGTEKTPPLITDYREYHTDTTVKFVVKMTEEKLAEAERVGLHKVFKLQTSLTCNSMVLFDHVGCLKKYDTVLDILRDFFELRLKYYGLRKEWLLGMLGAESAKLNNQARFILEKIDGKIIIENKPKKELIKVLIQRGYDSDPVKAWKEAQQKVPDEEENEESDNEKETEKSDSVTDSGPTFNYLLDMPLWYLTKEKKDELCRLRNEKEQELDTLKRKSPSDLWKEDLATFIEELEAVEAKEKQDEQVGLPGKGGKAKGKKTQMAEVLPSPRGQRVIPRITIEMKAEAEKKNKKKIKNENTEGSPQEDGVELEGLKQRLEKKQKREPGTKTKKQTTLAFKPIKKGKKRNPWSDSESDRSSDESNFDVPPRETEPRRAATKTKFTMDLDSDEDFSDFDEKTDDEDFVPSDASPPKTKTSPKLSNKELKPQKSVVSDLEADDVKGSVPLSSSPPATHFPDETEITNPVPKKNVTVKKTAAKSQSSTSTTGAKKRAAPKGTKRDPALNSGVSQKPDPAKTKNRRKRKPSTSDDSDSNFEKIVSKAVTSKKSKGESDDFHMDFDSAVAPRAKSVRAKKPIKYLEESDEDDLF

Compound `CO[C@@H]1[C@@H](OC(N)=O)[C@@H](O)[C@H](Oc2ccc3c(O)c(NC(=O)c4ccc(O)c(CC=C(C)C)c4)c(=O)oc3c2C)OC1(C)C` has an inhibition [1] of 33.3%, an inhibition [2] of 22.7% and an inhibition [3] of 55.9%.
For `Oc1ccc(-c2cc(-c3ccco3)nc3c2Cc2ccccc2-3)cc1`, the inhibition [4] was 97%, the inhibition [5] was “Active” and the pIC50 [6] was 6.02. It also gave a pIC50 [7] of 5.10, an inhibition [8] of 53.5% and a pIC50 [9] of 5.40. The inhibition [3] was 0%, the pIC50 [10] was 5.51 and the inhibition [11] was 34.3%. It also gave an inhibition [12] of 95.1%, an inhibition [13] of 69.7% and an inhibition [14] of 92.2%. It also gave a pIC50 [15] of 5.43 and a pIC50 [16] of 5.46.
